Assay: Inhibition of bovine testis hyaluronidase type 4 after 20 mins by modified Morgan-Elson method
Set-up: species or system Bos taurus
Procedure, shortened: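 Bovine testis hyaluronidase (Type IV-S, 400 NF units/mL stock) preincubated with sample in 0.1 mol/L acetate buffer pH 3.5, 20 min, 37 °C. Activated with 2.5 mmol/L CaCl2 for 20 min, then rooster-comb potassium hyaluronate (0.4 mg/mL stock) added for 40 min. Stopped with NaOH, boiled with boric acid, p-dimethylaminobenzaldehyde colour read at 585 nm. Percent inhibition corrected against blanks.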

Structure (SMILES)	IC50 [µM]
COc1cc(/C=C/C(=O)O[C@H](C(=O)O)[C@](O)(Cc2ccc(O)cc2)C(=O)O)ccc1O [CIMICIFUGIC ACID E]	120
COc1cc(/C=C/C(=O)O[C@H](C(=O)O)[C@](O)(Cc2ccc(O)c(O)c2)C(=O)O)ccc1O[C@@H]1O[C@H](CO)[C@H](O)[C@H](O)[C@H]1O [SHOMASIDE A]	573
COc1cc(/C=C/C(=O)O[C@H](C(=O)O)[C@](O)(Cc2ccc(O)cc2)C(=O)O)ccc1O[C@@H]1O[C@H](CO)[C@H](O)[C@H](O)[C@H]1O [SHOMASIDE B]	430
O=C(/C=C/c1ccc(O)c(O)c1)O[C@H](Cc1ccc(O)c(O)c1)C(=O)O [ROSMARINIC ACID]	545
COC(=O)C(O)C(Cc1ccc(O)cc1)(OC(=O)/C=C/c1ccc(O[C@@H]2O[C@H](CO)[C@@H](O)[C@H](O)[C@H]2O)c(OC)c1)C(=O)O (some centres not stated) [SHOMASIDE D]	> 658
COc1cc(/C=C/C(=O)O[C@H](C(=O)O)[C@](O)(Cc2ccc(O)c(O)c2)C(=O)O)cc(OC)c1O [CIMICIFUGIC ACID I]	143
COc1cc(OC(=O)/C=C/c2ccc(O[C@@H]3O[C@H](CO)[C@H](O)[C@H](O)[C@H]3O)c(OC)c2)ccc1CCO [SHOMASIDE E]	> 790

More lines, in order of falling IC50, values ahead:

IC50 [µM]	Structure (SMILES)
663	COc1cc(/C=C/C(=O)O[C@H](C(=O)O)[C@](O)(Cc2ccc(O)cc2)C(=O)O)ccc1O[C@@H]1O[C@H](CO)[C@@H](O)[C@H](O)[C@H]1O [SHOMASIDE C]
525	O=C(O[C@H](C(=O)O)[C@](O)(Cc1ccc(O)c(O)c1)C(=O)O)c1ccc(O)cc1 [CIMICIFUGIC ACID H]
251	O=C(/C=C/c1ccc(O)cc1)O[C@H](C(=O)O)[C@](O)(Cc1ccc(O)c(O)c1)C(=O)O [CIMICIFUGIC ACID C]
193	COc1cc(/C=C/C(=O)O[C@H](C(=O)O)[C@](O)(Cc2ccc(O)cc2)C(=O)O)cc(OC)c1O [CIMICIFUGIC ACID J]
153	O=C(/C=C/c1ccc(O)c(O)c1)O[C@H](C(=O)O)[C@](O)(Cc1ccc(O)cc1)C(=O)O [CIMICIFUGIC ACID D]
144	O=C(/C=C/c1ccc(O)c(O)c1)O[C@H](C(=O)O)[C@](O)(Cc1ccc(O)c(O)c1)C(=O)O [FUKINOLIC ACID]
138	COc1ccc(/C=C/C(=O)O[C@H](C(=O)O)[C@](O)(Cc2ccc(O)c(O)c2)C(=O)O)cc1OC [CIMICIFUGIC ACID G]
112	COc1cc(/C=C/C(=O)O[C@H](C(=O)O)[C@](O)(Cc2ccc(O)c(O)c2)C(=O)O)ccc1O [CIMICIFUGIC ACID A]
92	COc1ccc(/C=C/C(=O)O[C@H](C(=O)O)[C@](O)(Cc2ccc(O)cc2)C(=O)O)cc1O [CIMICIFUGIC ACID F]
82	COc1ccc(/C=C/C(=O)O[C@H](C(=O)O)[C@](O)(Cc2ccc(O)c(O)c2)C(=O)O)cc1O [CIMICIFUGIC ACID B]

From ChEMBL document CHEMBL1157074, “Hyaluronidase inhibitors from "Cimicifugae Rhizoma" (a mixture of the rhizomes of Cimicifuga dahurica and C. heracleifolia)” (J Nat Prod, 2010)
